Measured values: ChEMBL document CHEMBL4138242, “Synthesis and antibacterial evaluation of novel cationic chalcone derivatives possessing broad spectrum antibacterial activity” (Eur J Med Chem, 2018)
Activity calls are given as the source filed them. The rule behind the calls is not given here.

Assays:
[1] = system: Escherichia coli; assay: Antibacterial activity against drug-resistant NDM1 producing Escherichia coli clinical isolate CF-13-61 after 16 to 20 hrs by broth microdilution method; assay type: functional
Procedure, shortened: (§1)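 CLSI broth microdilution in Mueller-Hinton broth. A 4-6 h culture was diluted to about 10⁶ CFU/mL and mixed 1:1 with compound dilutions prepared at 256 to 0.5 µg/mL from aqueous stocks. Plates were incubated at 37 °C for 16-20 h and read visually for MIC. Each concentration was run in duplicate, and the experiment was repeated at least twice. Vancomycin and meropenem were comparators.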

[2] = system: Staphylococcus aureus; assay: Antibacterial activity against methicillin-resistant Staphylococcus aureus clinical isolate 0831010 after 16 to 20 hrs by broth microdilution method; assay type: functional; procedure, shortened: as §1
[3] = system: Escherichia coli; assay: Antibacterial activity against drug-resistant NDM1 producing Escherichia coli clinical isolate Ecl-14-56 after 16 to 20 hrs by broth microdilution method; assay type: functional; procedure, shortened: as §1
[4] = system: Escherichia coli; assay: Antibacterial activity against drug-resistant NDM1 producing Escherichia coli clinical isolate Ecl-13-62 after 16 to 20 hrs by broth microdilution method; assay type: functional; procedure, shortened: as §1
[5] = system: Escherichia coli; assay: Antibacterial activity against drug-resistant NDM1 producing Escherichia coli clinical isolate KP-13-58 after 16 to 20 hrs by broth microdilution method; assay type: functional; procedure, shortened: as §1
[6] = system: Staphylococcus aureus; assay: Antibacterial activity against methicillin-resistant Staphylococcus aureus clinical isolate 1208143 after 16 to 20 hrs by broth microdilution method; assay type: functional; procedure, shortened: as §1
[7] = system: Staphylococcus aureus; assay: Antibacterial activity against Staphylococcus aureus ATCC 29213 after 16 to 20 hrs by broth microdilution method; assay type: functional
Procedure, shortened: (§2)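 Broth microdilution per CLSI. Bacteria grown 4-6 h (about 10⁸ CFU/mL), then diluted to about 10⁶ CFU/mL. Medium: Mueller-Hinton broth, except Luria-Bertani broth for E. coli. Compounds in sterile water, twofold series 256-0.5 µg/mL, mixed 1:1 with inoculum, 37 °C for 16-20 h. MIC is the lowest concentration without visible growth. Duplicate wells; experiment repeated at least twice.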

[8] = system: Klebsiella pneumoniae; assay: Antibacterial activity against drug-resistant carbapenemase producing Klebsiella pneumoniae clinical isolate KP-14-3 after 16 to 20 hrs by broth microdilution method; assay type: functional; procedure, shortened: as §1
[9] = system: Staphylococcus aureus; assay: Induction of inner membrane permeabilization in Staphylococcus aureus ATCC 29213 at 10 to 20 ug/ml measured every 2 mins for 12 mins by propidium iodide staining-based fluorescence assay; assay type: functional, organism-based
Procedure, shortened: (§3)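 Mid-log cells (~10⁸ CFU/mL) were suspended in PBS (S. aureus) or HEPES/glucose/KCl (E. coli). They were preincubated with propidium iodide for 30 min (S. aureus) or 40 min (E. coli), and baseline fluorescence was read for 8 min. Compound was added to 20 µg/mL final, and fluorescence (ex 535/em 617 nm) was read every 2 min for 12 min.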

[10] = system: Enterococcus faecalis; assay: Antibacterial activity against Enterococcus faecalis ATCC 29212 after 16 to 20 hrs by broth microdilution method; assay type: functional; procedure, shortened: as §2
[11] = system: Klebsiella pneumoniae; assay: Antibacterial activity against drug-resistant carbapenemase producing Klebsiella pneumoniae clinical isolate KP-14-5 after 16 to 20 hrs by broth microdilution method; assay type: functional; procedure, shortened: as §1
[12] = system: Klebsiella pneumoniae; assay: Antibacterial activity against drug-resistant carbapenemase producing Klebsiella pneumoniae clinical isolate KP-14-18 after 16 to 20 hrs by broth microdilution method; assay type: functional; procedure, shortened: as §1
[13] = system: Escherichia coli; assay: Antibacterial activity against Escherichia coli ATCC 25922 after 16 to 20 hrs by broth microdilution method; assay type: functional; procedure, shortened: as §2
[14] = system: Klebsiella pneumoniae; assay: Antibacterial activity against drug-resistant carbapenemase producing Klebsiella pneumoniae clinical isolate KP-13-45 after 16 to 20 hrs by broth microdilution method; assay type: functional; procedure, shortened: as §1
[15] = system: Escherichia coli; assay: Antibacterial activity against drug-resistant NDM1 producing Escherichia coli clinical isolate CF-15-61 after 16 to 20 hrs by broth microdilution method; assay type: functional; procedure, shortened: as §1
[16] = system: Escherichia coli; assay: Antibacterial activity against drug-resistant NDM1 producing Escherichia coli clinical isolate 1460 after 16 to 20 hrs by broth microdilution method; assay type: functional; procedure, shortened: as §1
[17] = system: Klebsiella pneumoniae; assay: Antibacterial activity against drug-resistant carbapenemase producing Klebsiella pneumoniae clinical isolate KP-13-54 after 16 to 20 hrs by broth microdilution method; assay type: functional; procedure, shortened: as §1
[18] = system: Staphylococcus aureus; assay: Antibacterial activity against methicillin-resistant Staphylococcus aureus clinical isolate 20131012632sau after 16 to 20 hrs by broth microdilution method; assay type: functional; procedure, shortened: as §1
[19] = system: Staphylococcus aureus; assay: Induction of cytoplasmic membrane depolarization in Staphylococcus aureus ATCC 29213 at 10 to 20 ug/ml measured every 2 mins for 12 mins by DiSC35 dye-based fluorescence assay; assay type: functional, organism-based
Procedure, shortened: (§4)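 Mid-log cells (~10⁸ CFU/mL) were suspended in PBS (S. aureus) or HEPES/glucose/KCl with EDTA (E. coli). They were preloaded with DiSC3(5) for 30 min (S. aureus) or 40 min (E. coli), and baseline fluorescence was read for 8 min. Compound was added to 20 µg/mL final, and fluorescence (ex 622/em 670 nm) was read every 2 min for 12 min. Water served as control.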

[20] = Hemolytic activity in sheep RBC after 1 hr; assay type: ADME, cell-based, Ovis aries, Erythrocyte; conditions: sheep red blood cells (erythrocytes)
Procedure, shortened: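 Sheep red blood cells (150 µL suspension) mixed with 50 µL of compound dilutions (5120-10 µg/mL), 1 h at 37 °C, then centrifuged. Supernatant read at 540 nm. Percent hemolysis calculated relative to RBC-only control (0%) and 0.1% Triton X-100 (100%).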

[21] = system: Staphylococcus aureus; assay: Antibacterial activity against methicillin-resistant Staphylococcus aureus clinical isolate 1-may after 16 to 20 hrs by broth microdilution method; assay type: functional; procedure, shortened: as §1
[22] = system: Escherichia coli; assay: Induction of inner membrane permeabilization in Escherichia coli ATCC 25922 at 10 to 20 ug/ml measured every 2 mins for 12 mins by propidium iodide staining-based fluorescence assay; assay type: functional, organism-based; procedure, shortened: as §3
[23] = system: Klebsiella pneumoniae; assay: Antibacterial activity against drug-resistant carbapenemase producing Klebsiella pneumoniae clinical isolate KP-14-1 after 16 to 20 hrs by broth microdilution method; assay type: functional; procedure, shortened: as §1
[24] = system: Staphylococcus aureus; assay: Antibacterial activity against methicillin-resistant Staphylococcus aureus clinical isolate 1104060 after 16 to 20 hrs by broth microdilution method; assay type: functional; procedure, shortened: as §1
[25] = system: Escherichia coli; assay: Antibacterial activity against drug-resistant NDM1 producing Escherichia coli clinical isolate EC-14-54 after 16 to 20 hrs by broth microdilution method; assay type: functional; procedure, shortened: as §1
[26] = system: Klebsiella pneumoniae; assay: Antibacterial activity against drug-resistant carbapenemase producing Klebsiella pneumoniae clinical isolate KP-14-45 after 16 to 20 hrs by broth microdilution method; assay type: functional; procedure, shortened: as §1
[27] = system: Klebsiella pneumoniae; assay: Antibacterial activity against drug-resistant carbapenemase producing Klebsiella pneumoniae clinical isolate KP-13-55 after 16 to 20 hrs by broth microdilution method; assay type: functional; procedure, shortened: as §1
[28] = system: Escherichia coli; assay: Antibacterial activity against drug-resistant NDM1 producing Escherichia coli clinical isolate Ecl-14-58 after 16 to 20 hrs by broth microdilution method; assay type: functional; procedure, shortened: as §1
[29] = system: Staphylococcus aureus; assay: Antibacterial activity against methicillin-resistant Staphylococcus aureus clinical isolate 20130911034sau after 16 to 20 hrs by broth microdilution method; assay type: functional; procedure, shortened: as §1
[30] = system: Staphylococcus aureus; assay: Antibacterial activity against methicillin-resistant Staphylococcus aureus clinical isolate 0906202 after 16 to 20 hrs by broth microdilution method; assay type: functional; procedure, shortened: as §1
[31] = system: Staphylococcus aureus; assay: Antibacterial activity against methicillin-resistant Staphylococcus aureus clinical isolate 1105183 cono7 after 16 to 20 hrs by broth microdilution method; assay type: functional; procedure, shortened: as §1
[32] = system: Escherichia coli; assay: Antibacterial activity against drug-resistant NDM1 producing Escherichia coli clinical isolate SM-15-84 after 16 to 20 hrs by broth microdilution method; assay type: functional; procedure, shortened: as §1
[33] = system: Escherichia coli; assay: Antibacterial activity against drug-resistant NDM1 producing Escherichia coli clinical isolate EA-14-61 after 16 to 20 hrs by broth microdilution method; assay type: functional; procedure, shortened: as §1
[34] = system: Salmonella enterica; assay: Antibacterial activity against Salmonella enterica ATCC 13076 after 16 to 20 hrs by broth microdilution method; assay type: functional; procedure, shortened: as §2
[35] = system: Klebsiella pneumoniae; assay: Antibacterial activity against drug-resistant carbapenemase producing Klebsiella pneumoniae clinical isolate KP-14-8 after 16 to 20 hrs by broth microdilution method; assay type: functional; procedure, shortened: as §1
[36] = system: Klebsiella pneumoniae; assay: Antibacterial activity against drug-resistant carbapenemase producing Klebsiella pneumoniae clinical isolate KP-14-4 after 16 to 20 hrs by broth microdilution method; assay type: functional; procedure, shortened: as §1
[37] = system: Staphylococcus aureus; assay: Antibacterial activity against methicillin-resistant Staphylococcus aureus clinical isolate 1207007 after 16 to 20 hrs by broth microdilution method; assay type: functional; procedure, shortened: as §1
[38] = system: Escherichia coli; assay: Antibacterial activity against drug-resistant NDM1 producing Escherichia coli clinical isolate EC-13-49 after 16 to 20 hrs by broth microdilution method; assay type: functional; procedure, shortened: as §1
[39] = system: Escherichia coli; assay: Induction of cytoplasmic membrane depolarization in Escherichia coli ATCC 25922 at 10 to 20 ug/ml measured every 2 mins for 12 mins by DiSC35 dye-based fluorescence assay; assay type: functional, organism-based; procedure, shortened: as §4
[40] = system: Klebsiella pneumoniae; assay: Antibacterial activity against drug-resistant carbapenemase producing Klebsiella pneumoniae clinical isolate EC-13-23 after 16 to 20 hrs by broth microdilution method; assay type: functional; procedure, shortened: as §1
[41] = system: Klebsiella pneumoniae; assay: Antibacterial activity against drug-resistant carbapenemase producing Klebsiella pneumoniae clinical isolate KP-14-2 after 16 to 20 hrs by broth microdilution method; assay type: functional; procedure, shortened: as §1
[42] = system: Escherichia coli; assay: Antibacterial activity against drug-resistant NDM1 producing Escherichia coli clinical isolate Ecl-14-59 after 16 to 20 hrs by broth microdilution method; assay type: functional; procedure, shortened: as §1

CCCCCCCC[N+](C)(C)CC(=O)Nc1ccc(C(=O)/C=C/c2cccc(Cl)c2)cc1.[Cl-]
MIC [1]: 16 µg/mL
MIC [2]: 0.5 µg/mL
MIC [3]: 4 µg/mL
MIC [4]: 4 µg/mL
MIC [5]: 1 µg/mL
MIC [6]: 1 µg/mL
MIC [7]: 2 µg/mL
MIC [8]: 4 µg/mL
Activity [9]: Active
MIC [10]: 1 µg/mL
MIC [11]: 4 µg/mL
MIC [12]: 8 µg/mL
MIC [13]: 4 µg/mL
MIC [14]: 4 µg/mL
MIC [15]: 8 µg/mL
MIC [16]: 4 µg/mL
MIC [17]: 4 µg/mL
MIC [18]: 2 µg/mL
Activity [19]: Active
HC50 at 1 h [20]: 186 µg/mL
MIC [21]: 1 µg/mL
Activity [22]: Active
MIC [23]: 8 µg/mL
MIC [24]: 8 µg/mL
MIC [25]: 4 µg/mL
MIC [26]: 8 µg/mL
MIC [27]: 8 µg/mL
MIC [28]: 4 µg/mL
MIC [29]: 0.5 µg/mL
MIC [30]: 4 µg/mL
MIC [31]: 1 µg/mL
MIC [32]: 16 µg/mL
MIC [33]: 4 µg/mL
MIC [34]: 4 µg/mL
MIC [35]: 4 µg/mL
MIC [36]: 4 µg/mL
MIC [37]: 0.5 µg/mL
MIC [38]: 4 µg/mL
Activity [39]: Active
MIC [40]: 4 µg/mL
MIC [41]: 8 µg/mL
MIC [42]: 4 µg/mL

CCCCCCCC[N+](C)(C)CC(=O)Nc1ccc(C(=O)/C=C/c2cccs2)cc1.[Cl-]
MIC [1]: 8 µg/mL
MIC [2]: 0.5 µg/mL
MIC [3]: 8 µg/mL
MIC [4]: 8 µg/mL
MIC [5]: 2 µg/mL
MIC [6]: 2 µg/mL
MIC [7]: 0.5 µg/mL
MIC [8]: 8 µg/mL
MIC [10]: 1 µg/mL
MIC [11]: 8 µg/mL
MIC [12]: 16 µg/mL
MIC [13]: 4 µg/mL
MIC [14]: 8 µg/mL
MIC [15]: 8 µg/mL
MIC [16]: 2 µg/mL
MIC [17]: 8 µg/mL
MIC [18]: 4 µg/mL
HC50 at 1 h [20]: 133 µg/mL
MIC [21]: 2 µg/mL
MIC [23]: 8 µg/mL
MIC [24]: 16 µg/mL
MIC [25]: 4 µg/mL
MIC [26]: 16 µg/mL
MIC [27]: 16 µg/mL
MIC [28]: 8 µg/mL
MIC [29]: 1 µg/mL
MIC [30]: 1 µg/mL
MIC [31]: 1 µg/mL
MIC [32]: 4 µg/mL
MIC [33]: 8 µg/mL
MIC [34]: 8 µg/mL
MIC [35]: 8 µg/mL
MIC [36]: 8 µg/mL
MIC [37]: 1 µg/mL
MIC [38]: 4 µg/mL
MIC [40]: 8 µg/mL
MIC [41]: 2 µg/mL
MIC [42]: 8 µg/mL
